Experimental data: PMC4427609 (Drug Design, Development and Therapy, 2015)
Like-named read-outs stand apart in the source and are kept apart here.

How the values were obtained:
Format in all cases: in vivo, rat
[1] = tested on: Sprague-Dawley rats; conditions: third day post STZ, mean ± SEM, n=10; for ALP (alkaline phosphatase) / ALT (alanine aminotransferase) / AST (aspartate aminotransferase) / Albumin / Creatinine / GGT (gamma-glutamyl transferase) / Urea: serum
Procedure, shortened: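 Male SD rats got blank injections (no STZ), one STZ dose, or two STZ doses over 2 days. STZ was freshly dissolved in 0.1 M citrate buffer pH 4.5 and given at 80 mg/kg ip. On day 3 rats were fasted for 18 h with water ad libitum. They were then staged by glucose: Stage 0 <200, Stage 1 200–450, Stage 2 451–750 mg/dL.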

[2] = tested on: Sprague-Dawley rats; assay: Histopathology of liver, kidney and pancreas of STZ-induced diabetic rats; conditions: hematoxylin and eosin, light microscope
Procedure, shortened: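 Diabetes was induced in male SD rats with freshly dissolved STZ (0.1 M citrate, pH 4.5), 80 mg/kg ip, two doses over 2 days; diabetic meant fasting glucose >200 mg/dL. Liver, kidney and pancreas from diabetic and nondiabetic rats were taken immediately after sacrifice and fixed in 10% phosphate-buffered formalin. Tissue was paraffin-embedded, cut at 5 μm, H&E-stained and examined by light microscopy.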

[3] = tested on: STZ diabetic and nondiabetic rats; assay: Effect of insulin dose on STZ diabetic and nondiabetic rats; conditions: insulin 6 IU/kg subcutaneously, 2 hours, mean ± SEM, n=10
[4] = Serum insulin pharmacokinetics in STZ diabetic and nondiabetic rats; conditions: insulin 4 IU/kg subcutaneously; result in words
[5] = Stage 1 diabetic rats (200–450 mg/dL)
[6] = Stage 2 diabetic rats (451–750 mg/dL)

Compound: CN(N=O)C(=O)N[C@H]1C(O)O[C@H](CO)[C@@H](O)[C@@H]1O (mixture of isomers) [STZ, streptozotocin]
- Glucose (heart) [1, 5]: 439 ± 20.9 mg/dL
- Glucose (heart) [1, 6]: 668 ± 34.5 mg/dL
- ALP (alkaline phosphatase) [1, 5]: 247±47.5 IU/L
- ALT (alanine aminotransferase) [1, 5]: 88±18.8 IU/L
- AST (aspartate aminotransferase) [1, 5]: 131.4±23.1 IU/L
- Albumin [1, 5]: 4.5 ± 0.3 g/dL
- Creatinine [1, 5]: 1.1 ± 0.3 mg/dL
- GGT (gamma-glutamyl transferase) [1, 5]: 3.4±0.8 IU/L
- Urea [1, 5]: 70.7 ± 10.2 mg/dL
- ALP (alkaline phosphatase) [1, 6]: 322.7±25.5 IU/L
- ALT (alanine aminotransferase) [1, 6]: 80.1±8.1 IU/L
- AST (aspartate aminotransferase) [1, 6]: 151.8±22.9 IU/L
- Albumin [1, 6]: 4.9 ± 0.2 g/dL
- Creatinine [1, 6]: 1.6 ± 0.2 mg/dL
- GGT (gamma-glutamyl transferase) [1, 6]: 9.5±4.1 IU/L
- Urea [1, 6]: 148.8 ± 9.3 mg/dL
- Histology of kidney sections [2]: tubular atrophy and increased vacuolization of renal tubular epithelial cells
- Histology of liver sections [2]: clear diffused hepatic steatosis

Compound: insulin: Recombinant human (rh) insulin powder from Biocon, dissolved in Tris buffer (pH 7), injected subcutaneously
- minimum percentage of glucose level ([3]; STZ diabetic rats): 13.4%±1%
- minimum percentage of glucose level ([3]; nondiabetic rats): 40.7%±4%
- AUC of diabetic rats compared to nondiabetic rats [4]: doubled
